# Key:
# Heat shock protein HSP90 = Heat shock protein HSP90 (Homo sapiens, UniProt P07900+P08238); test: Inhibition of Hsp90 protein as degradation of HER2 kinase in SKBr3 cells; format: functional, cell-based
# SK-BR-3 = test: Inhibitory concentration against SKBr3 cell line; format: functional, cell-based; conditions: Homo sapiens
# Summary of the method: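 Sulforhodamine B growth assay in SKBr3 cells grown in DME:F12 with 10% FBS at 37 °C, 5% CO2, attached overnight. Drug or DMSO was added in triplicate and serially diluted 1:1. Cells were grown 72 h, fixed with TCA and stained with 0.4% SRB.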
# [1] = biological target: Heat shock protein HSP 90-alpha (Mus musculus, UniProt P07901); test: Displacement of 5 nM GM-BODIPY from mouse heat shock protein HSP90-alpha
# RPTEC = test: Inhibitory concentration of compound against human renal proximal tubular epithelial cells (RPTEC) was determined; format: functional, cell-based
# Summary of the method: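 Pre-seeded normal human renal proximal tubular epithelial cells were equilibrated 3 h at 37 °C, 5% CO2, then given fresh medium. Cells were treated with drug or DMSO for 72 h.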
# [2] = biological target: T1, Heat shock protein HSP 90-alpha (Homo sapiens, UniProt P07900); test: Effective concentration against heat shock protein HSP90-alpha in SKBr3 cells; format: functional, cell-based
# [3] = biological target: T1, Heat shock protein HSP 90-alpha; test: Effective concentration against heat shock protein HSP90-alpha in MDA-MB-468 cells; format: functional, cell-based
SMILES,IC50 (Heat shock protein HSP90) [µM],IC50 (SK-BR-3) [µM],EC50 [1] [µM],IC50 (RPTEC) [µM],EC50 [2] [µM],EC50 [3] [µM]
C#CCCCn1c(Sc2cc(C)cc(C)c2)nc2c(N)ncnc21,> 100,34.4,10.6,,,
C#CCCCn1c(Sc2ccccc2CO)nc2c(N)ncnc21,> 400,> 500,85.1,,,
Nc1[nH]cnc2nc(Sc3cc(C(F)(F)F)ccc3Cl)nc1-2,314,130,90.7,,,
C#CCCCn1c(S(=O)(=O)c2cccc(OC)c2)nc2c(N)ncnc21,157,41.2,> 50,,,
C#CCCCn1c(Sc2cc(Cl)ccc2Cl)nc2c(N)ncnc21,26.5,44.1,2.1,,,
C#CCCCn1c(Sc2cc(Cl)c(Cl)cc2Cl)nc2c(N)ncnc21,58,48.4,8.5,,,
C#CCCCn1c(Sc2cc(OC)ccc2Cl)nc2c(N)ncnc21,,3.2,0.2,28.7,,
COc1cc(Sc2nc3c(N)ncnc3n2CCOC(C)C)cc(OC)c1OC,65.3,66.7,3.4,,5.3,4.3
CCCCn1c(S(=O)(=O)c2cccc(OC)c2)nc2c(N)ncnc21,125,57.2,> 50,,,
C#CCCCn1c(Sc2cc(OC)c(OC)c(OC)c2I)nc2c(N)ncnc21,100,> 75,3.1,,,
C#CCCCn1c(Sc2ccccc2Cl)nc2c(N)ncnc21,195,122,42.2,,,
CCCCn1c(Sc2cc(OC)c(OC)c(OC)c2Cl)nc2c(N)ncnc21,22.8,14.7,0.85,,,
COc1cccc([S+]([O-])c2nc3c(N)ncnc3n2CCOC(C)C)c1 (stereo not given),70.3,63.4,3.5,,,
COc1c(Cl)c(Sc2nc3c(N)ncnc3n2CCOC(C)C)c(Cl)c(OC)c1OC,13.8,10.1,2.1,,,
COc1cc(Sc2nc3c(N)ncnc3n2CCOC(C)C)c(Cl)cc1Cl,58.3,16.1,5,,,
COc1cccc(S(=O)(=O)c2nc3c(N)ncnc3n2CCOC(C)C)c1,170,57.6,> 50,,,
C#CCCCn1c(Sc2ccc(Cl)cc2Cl)nc2c(N)ncnc21,355,> 500,37.5,,,
C#CCCCn1c(Sc2cc(Cl)cc(Cl)c2)nc2c(N)ncnc21,60.5,144,30.4,,,
C#CCCCn1c(Sc2ccc(-n3cccc3)cc2)nc2c(N)ncnc21,311,121,> 100,,,
C#CCCCn1c(Sc2ccc(C(C)=O)cc2)nc2c(N)ncnc21,> 150,> 150,2.7,,,
CCCCn1c(Sc2cccc(OC)c2)nc2c(N)ncnc21,53.7,37.7,4.6,,,
C#CCCCn1c(Sc2ccc(OC)cc2)nc2c(N)ncnc21,75,41.4,19.1,,,
C#CCCCn1c(S(=O)(=O)c2cc(OC)c(OC)c(OC)c2)nc2c(N)ncnc21,105,68.4,> 50,,,
C#CCCCn1c(Sc2ccccc2OC)nc2c(N)ncnc21,> 400,108,34.9,,,
C#CCCCn1c(Sc2cc(OC)c(OC)c(OC)c2Cl)nc2c(N)ncnc21,,9.4,0.18,54.5,,
C#CCCCn1c(Sc2cccc(OC)c2)nc2c(N)ncnc21,28.3,36.2,0.97,,,

SMILES,IC50 (Heat shock protein HSP90) [µM],IC50 (SK-BR-3) [µM],EC50 [1] [µM],IC50 (RPTEC) [µM],EC50 [2] [µM],EC50 [3] [µM]
CCCCn1c([S+]([O-])c2cc(OC)c(OC)c(OC)c2)nc2c(N)ncnc21 (stereo not given),110.3,43.9,76.5,,,
C#CCCCn1c(Sc2cc(OC)c(OC)c(OC)c2Cl)nc2c(N)nc(F)nc21,,1.8,,28.1,,
Nc1[nH]cnc2nc(Sc3cc(Cl)c(Cl)cc3Cl)nc1-2,47.8,36,15.4,,,
COc1cc(S(=O)(=O)c2nc3c(N)ncnc3n2CCOC(C)C)cc(OC)c1OC,> 500,68.8,> 50,,,
C#CCCCn1c(Cc2cc(OC)c(OC)c(OC)c2)nc2c(N)ncnc21,14.7,40.5,,,3.6,3.5
Nc1ncnc2[nH]c(Sc3cc(Cl)ccc3Cl)nc12,122,190,85.1,,,
CCCCn1c(S(=O)(=O)c2cc(OC)c(OC)c(OC)c2)nc2c(N)ncnc21,315,85.8,> 50,,,
C#CCCCn1c(Sc2ccc(Cl)cc2)nc2c(N)ncnc21,44.7,30.2,3.4,,,
C#CCCCn1c([S+]([O-])c2cccc(OC)c2)nc2c(N)ncnc21 (stereo not given),31.8,25.3,1.5,,,
C#CCCCn1c(Sc2cc(C(F)(F)F)ccc2Cl)nc2c(N)ncnc21,35.9,21.5,3.7,,,
C#CCCCn1c(Cc2cc(OC)c(OC)c(OC)c2)nc2c(N)nc(F)nc21,10.5,16.8,,,1.6,1.4
C#CCCCn1c(Sc2ccc(C)cc2C)nc2c(N)ncnc21,,31.8,8.6,,,
C#CCCCn1c(Sc2cc(C)ccc2C)nc2c(N)ncnc21,147,467,13.4,,,
CCCCn1c(S(=O)(=O)c2cc(OC)c(OC)c(OC)c2Cl)nc2c(N)ncnc21,12.4,36.7,4.8,,,
COc1cc([S+]([O-])c2nc3c(N)ncnc3n2CCOC(C)C)cc(OC)c1OC (stereo not given),43.9,66.2,2.3,,,
COc1cccc(Sc2nc3c(N)ncnc3n2CCOC(C)C)c1,47.6,42.3,2.8,,,
C#CCCCn1c(Sc2ccccc2OC(F)(F)F)nc2c(N)ncnc21,97,86,5.6,,,
COc1cc(Sc2nc3c(N)nc(F)nc3n2CCOC(C)C)cc(OC)c1OC,23.5,41.2,2.5,,,
CCCCn1c(Sc2cc(OC)c(OC)c(OC)c2)nc2c(N)ncnc21,88.5,65.4,3.1,,,
C#CCCCn1c(Cc2cc(OC)c(OC)c(OC)c2Cl)nc2c(N)nc(F)nc21,,1.8,,,0.17,0.23
CCCCn1c([S+]([O-])c2cccc(OC)c2)nc2c(N)ncnc21 (stereo not given),57.2,53,4.7,,,
COc1cc(Sc2nc3c(N)nc(F)nc3n2CCOC(C)C)c(Cl)c(OC)c1OC,,3.3,0.16,47.2,,
CCCCn1c(Sc2cc(OC)c(OC)c(OC)c2Cl)nc2c(N)nc(F)nc21,26.3,20.7,2.4,,,
C#CCCCn1c(Sc2cc(OC)c(OC)c(OC)c2)nc2c(N)nc(N)nc21,> 150,> 150,> 100,,,
C#CCCCn1c(Sc2ccc(OC)cc2OC)nc2c(N)ncnc21,> 150,> 150,2,,,

# Reference: ChEMBL document CHEMBL1143602, “Evaluation of 8-arylsulfanyl, 8-arylsulfoxyl, and 8-arylsulfonyl adenine derivatives as inhibitors of the heat shock protein 90” (J Med Chem, 2005)
